This is one part of a sample in which hits are shown more often than they occur.
UPR XBP1 act = activators of adaptive XBP1 UPR arm, primary screen, cell-based, CHO-XBP1 luciferase reporter, luminescence, uHTS | IRE1-XBP1 UPR activation; percent of tunicamycin response, DMSO as zero | activation, % at 20 µM | 330,000 compounds, 0.33% hits | AID 463104, 2010;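 active = versus positive control, 20 µM dose yields 30% or more activation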;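 also: 100% = tunicamycin at 10 µg/mL and 0% = DMSO only wells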
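Material: CHO cell line with stable XBP1 luciferase reporter; buffer or medium: F12 medium containing 10% fetal bovine serum; compound: single point, 20 µM final compound, 1% DMSO; incubation: 6 h treatment, 37 °C; measured by: glow luminescence from Steady-Glo reagent; evaluation: activation, % of tunicamycin; control set: tunicamycin high, DMSO low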
CHOP inhibitor = inhibitors of CHOP promoter induction, primary screen, cell-based, unfolded protein response, luciferase reporter. inhibition, % at 10 µM. CHO-K1 CHOP-promoter luciferase, tunicamycin-induced, 15-18 h. 220,000 compounds, 3.8% hits;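 active = compounds that reduced the stress-induced luciferase reporter signal by more than about 70% of percent inhibition, limit read from the data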;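 also: 0% = tunicamycin plus vehicle and 100% = wells without tunicamycin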
CHOP UPR activ = activators of apoptotic CHOP UPR arm, primary screen, cell-based, CHO-CHOP luciferase reporter, luminescence, uHTS; AID 449763, 2010; activation, % at 10 µM; UPR activation; percent of tunicamycin response over DMSO baseline; 330,000 compounds, 0.34% hits;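 active = at 10 µM dose, activation of 40% or more, normalized to positive control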;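 also: 100% = tunicamycin at 10 µg/mL and 0% = DMSO alone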
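Assay system: CHO-CHOP cells, stable luciferase reporter of PERK-eIF2a-CHOP signalling / Buffer or medium: F12 plus 10% serum / Compound dosing: one dose, 10 µM in 0.5% DMSO / Times: 6 h compound treatment, 37 °C / Technique: luciferase luminescence / Read-out: % reporter activation, DMSO baseline versus tunicamycin full activation / Benchmarks: tunicamycin and DMSO controls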
697 NFkB inh = inhibitors of PMA/ionomycin-induced NF-kB reporter, 697 cells, primary screen, B-cell NF-kB inhibitor project, cell-based, luminescence, uHTS. 330,000 compounds, 0.33% hits. inhibition, % at 4 µM. 697 B-cell NF-kB luciferase reporter, 16 h; in the data active = inhibition above about 35%
Jurkat NFkB inh = inhibitors of induced NF-kB luciferase reporter, primary screen, TCR NF-kB activation inhibitor project, cell-based, luminescence, uHTS; inhibition, % at 4 µM; Jurkat, PMA/ionomycin-induced NF-kB luciferase reporter; 330,000 compounds, 0.53% hits; AID 435003, 2010; in the data active = inhibition above about 50%
The depositor's hits bear a star; . = not tested or not shown.

SMILES	UPR XBP1 act	CHOP inhibitor	CHOP UPR activ	697 NFkB inh	Jurkat NFkB inh
O=C(Cc1ncc(C(F)(F)F)cc1Cl)NNc1cccc(F)n1	-3	.	1	15	3
CC1CCCC(C)N1/N=C/C=C/c1ccccc1[N+](=O)[O-] (stereo not given)	1	71*	2	-20	-16
O=C(COc1cccc(Br)c1)N/N=C/C(=O)c1ccccc1	-1	80*	0	9	-4
CC(=O)c1ccc(NC(=S)Nc2ccc(Br)c(Cl)c2)cc1	-2	34	1	15	7
N#Cc1c(N)nc2c(c1-c1ccc3c(c1)OCO3)CCCCCC2	2	86*	5	7	15
CCSc1nnc(NC(=O)CSc2nc(CC)nc3c2c(=O)n(C)c(=O)n3C)s1	-3	82*	0	0	-3
O=C(COC(=O)c1c[nH]c2ccccc12)Nc1ccc([N+](=O)[O-])cc1	-1	.	-2	2	-1
CC(C(=O)Nc1ccccc1-c1ccccc1)N1CCN(S(=O)(=O)c2ccccc2)CC1 (stereo not given)	-3	21	2	11	2
C/C(=N\NC(=O)c1c([N+](=O)[O-])c(C)nn1C)c1ccc(NC(=O)c2ccc(C)o2)cc1	-2	.	0	-25	-27
CCCCCCCn1c(=O)c(C(=O)OC)c(N)c2ccccc21	1	73*	8	-26	11
CCOC(=O)c1c(-c2ccc(C)o2)csc1NC(=O)CN1CCOCC1	6	7	0	-8	1
CC(=O)N1CCC(C(=O)c2ccc(Cl)cc2)CC1	-3	89*	-2	2	-8
NC1=NC(=O)C(Cc2ccc(OC(F)(F)F)cc2)S1 (stereo not given)	3	.	3	1	-7
CC(C)CC(=O)CN1C(=O)C2(OCCO2)c2ccccc21	-1	75*	-2	6	-15
Cc1cc(C(=O)CSc2nc3ccccc3c(=O)n2C)c(C)n1Cc1ccc2c(c1)OCO2	1	79*	4	-15	37
Nc1nc(Nc2ccc(Cl)cc2Cl)nc(C(F)(F)F)n1	3	75*	3	-63	-59
COc1nc(Nc2cccc(C)c2)nc(N2CCCCC2)n1	2	71*	2	0	-5
Cc1oc(-c2ccccc2Cl)nc1CS(=O)CC(=O)NCc1ccccc1Cl (stereo not given)	-2	.	1	14	2
CC(C)=CC(=O)OCC(=O)Nc1ccc(Cl)cn1	3	75*	-2	-5	9
CC(C)N1CCc2c(sc(NC(=S)NC(=O)c3ccccc3)c2C#N)C1	4	5	3	-72	-62
Cc1ccc(C(=O)NCc2ccco2)cc1S(=O)(=O)N1CCCC1	1	.	0	-45	6
CCOc1ccccc1NC(=O)CN1C(=O)C(C)SC(C)C1=O (stereo not given)	-5	-2	0	-7	-9
O=C(COC(=O)c1cc(=O)[nH]c(=O)[nH]1)Nc1cccc(S(=O)(=O)N2CCCCC2)c1	-1	-8	-1	9	-1
CCOCCCn1c(C)nc2c(c1=O)c1nc3ccccc3nc1n2CCC1=CCCCC1	5	95*	0	-8	10
CNC(=S)N(Cc1ccc(OC)cc1)Cc1cc2ccc(C)cc2[nH]c1=O	1	4	0	5	-2
SMILES	UPR XBP1 act	CHOP inhibitor	CHOP UPR activ	697 NFkB inh	Jurkat NFkB inh
Cc1ccc(/C=C/C(=O)c2ccccc(=O)c2O)c(C)c1	2	77*	5	-29	1
COc1ccccc1C(=O)N(C)c1nnc(-c2ccccc2)s1	0	.	8	-67	-48
CSc1ccccc1OCc1cc(C(=O)NCCN2CCCc3ccccc32)no1	-5	.	2	-24	-7
CCn1c(C)cc2c(c1=O)C(c1ccccc1)C(C(=O)OC)=C(N)O2 (stereo not given)	-2	19	0	11	-2
Cc1ccc(-n2nc3c(N4CCC(C(=O)NCc5ccccc5C)CC4)nnc(C)c3c2C)cc1	16	.	0	14	32
CC(=O)Oc1ccc(C(=O)N2c3ccccc3NC(=O)C2C)cc1 (stereo not given)	-3	.	2	13	-3
CCc1ccc(S(=O)(=O)NCc2csc(-c3ccccc3)n2)s1	-1	73*	-1	-3	-11
O=C(CSc1nc(-c2ccccc2)c(-c2ccccc2)o1)Nc1nncs1	-2	72*	-2	5	9
FC(F)(F)c1ccc(C2Nc3cccc4cccc(c34)N2)cc1	2	87*	0	-94	23
Cc1onc(-c2ccccc2)c1CNS(=O)(=O)c1cccc(Br)c1	2	3	1	25	-2
CCOCCCNC(=O)C1CCN(S(=O)(=O)c2ccc3nc4c(c(C(=O)O)c3c2)CCCCC4)CC1	-3	.	-2	16	4
O=C1CC(C(=O)N2CCc3ccccc32)CN1c1cccc(C(F)(F)F)c1 (stereo not given)	-2	.	-1	7	7
COc1ccc2oc(=O)c(C(=O)Nc3cccc(C)c3)cc2c1	10	82*	7	-101	-89
CCC1(C)CC(CCNS(=O)(=O)c2ccc(C)cc2)(c2ccc(C)cc2)CCO1 (stereo not given)	-6	73*	-2	7	12
COc1cc(NC(=O)c2cccnc2)ccc1-c1cc2ccccc2oc1=O	-2	77*	2	-9	-5
Cc1ccccc1NC(=O)c1cc(C(=O)c2cc(Cl)ccc2O)cn(-c2ccccc2C)c1=O	3	70*	7	-22	-20
COc1cc(/C=C2\SC(=S)N(c3cccnc3)C2=O)ccc1O	-1	90*	1	-18	-10
CCS(=O)(=O)N1CCC(C(=O)Nc2cccc(C(C)=O)c2)CC1	0	73*	2	-9	-11
CNS(=O)(=O)c1cc(NC(C)=O)c(C)cc1C	-1	3	3	27	-3
Cc1ccc(-n2c(SCC(=O)NCc3ccco3)nc3sc4c(c3c2=O)CC(C)(C)SC4)cc1	-1	9	0	8	-7
CCOC(=O)c1ccccc1NC(=O)CSc1ncc(C(=O)OCC)c(N)n1	0	75*	0	-3	-10
Cc1ccc(C)c(S(=O)(=O)N2CCCOC2CNC(=O)C(=O)NC2CC2)c1 (stereo not given)	-2	.	-2	-9	-9
Cc1cc(C)nc(NS(=O)(=O)c2ccc(NC(=S)NC(=O)C3CCCC3)cc2)n1	0	72*	1	-8	-19
Cc1cccc(NC(=O)c2nc[nH]c2C(=O)N[C@@H](C)C(=O)OC(C)(C)C)c1	-5	86*	2	-32	-21
CC1CCN(c2nnc(-c3cccs3)c3ccccc23)CC1	4	29	-2	-36	-28
